Laboratory results from ChEMBL document CHEMBL1131617 (J Med Chem, 1998).
pIC50: −log10 of the molar value.

Key:
D(2) dopamine receptor = D(2) dopamine receptor (Rattus norvegicus, UniProt P61169); experiment: relative affinity against Dopamine receptor D2 in striatum using [3H]YM-09151-2 as radioligand; format: tissue-based
Summary of the method: (§1)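 Radioligand competition binding was run per earlier published conditions. Inhibition was screened at 100 nM and 10 µM. Incubated tubes were filtered through glass-fibre filters on a vacuum manifold. Nonspecific binding was counts bound in the presence of a saturating concentration of an established competing ligand. Reference drugs were run in parallel as positive controls.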

[1] = target: Sodium-dependent dopamine transporter (Rattus norvegicus, UniProt P23977); experiment: relative affinity against dopamine transporter using WIN-35428 as radioligand; summary of the method: as §1
D(1A) dopamine receptor = D(1A) dopamine receptor (Rattus norvegicus, UniProt P18901); experiment: Relative affinity for Dopamine receptor D1 in striatum using [3H]SCH-23390; format: tissue-based; summary of the method: as §1
D(3) dopamine receptor = D(3) dopamine receptor (Rattus norvegicus, UniProt P19020); experiment: relative affinity against Dopamine receptor D3 in ventral striatum using [3H](+)-7-OH-DPAT as radioligand; format: tissue-based; summary of the method: as §1
[2] = target: Sodium-dependent serotonin transporter (Rattus norvegicus, UniProt P31652); experiment: relative affinity against serotonin transporter using RTI-55 as radioligand; summary of the method: as §1
Glutamate NMDA receptor = experiment: relative affinity against N-methyl-D-aspartate glutamate receptor in caudate using [3H](+)-MK-801 as radioligand; format: protein-complex assay
Summary of the method: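 Tubes incubated under the specified conditions, then filtered on glass-fibre filters and counted. Nonspecific binding taken as cpm bound with a saturating concentration of an established competing ligand. Reference drugs run in parallel as positive controls.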

Mu-type opioid receptor = Mu-type opioid receptor (Rattus norvegicus, UniProt P33535); experiment: Relative affinity against Opioid receptor mu 1 in thalamus using [3H]DAMGO as radioligand; format: tissue-based; summary of the method: as §1
[3] = target: Kappa-type opioid receptor (Rattus norvegicus, UniProt P34975); experiment: relative affinity against Opioid receptor kappa 1 in insular Ctx using [3H]U-69593 as radioligand
Chain of Kappa-type opioid receptor (P34975 whole entry): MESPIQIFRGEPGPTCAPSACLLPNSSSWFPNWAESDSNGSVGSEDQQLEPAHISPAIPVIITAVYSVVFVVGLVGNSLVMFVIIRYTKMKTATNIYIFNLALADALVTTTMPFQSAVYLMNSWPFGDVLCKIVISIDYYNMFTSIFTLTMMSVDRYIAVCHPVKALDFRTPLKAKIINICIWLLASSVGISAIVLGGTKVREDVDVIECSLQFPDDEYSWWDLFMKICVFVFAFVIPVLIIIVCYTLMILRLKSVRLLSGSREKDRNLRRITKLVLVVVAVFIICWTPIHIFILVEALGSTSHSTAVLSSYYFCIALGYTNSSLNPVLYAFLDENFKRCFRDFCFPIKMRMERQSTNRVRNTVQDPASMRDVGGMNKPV

Chain of Mu-type opioid receptor (P33535 whole entry): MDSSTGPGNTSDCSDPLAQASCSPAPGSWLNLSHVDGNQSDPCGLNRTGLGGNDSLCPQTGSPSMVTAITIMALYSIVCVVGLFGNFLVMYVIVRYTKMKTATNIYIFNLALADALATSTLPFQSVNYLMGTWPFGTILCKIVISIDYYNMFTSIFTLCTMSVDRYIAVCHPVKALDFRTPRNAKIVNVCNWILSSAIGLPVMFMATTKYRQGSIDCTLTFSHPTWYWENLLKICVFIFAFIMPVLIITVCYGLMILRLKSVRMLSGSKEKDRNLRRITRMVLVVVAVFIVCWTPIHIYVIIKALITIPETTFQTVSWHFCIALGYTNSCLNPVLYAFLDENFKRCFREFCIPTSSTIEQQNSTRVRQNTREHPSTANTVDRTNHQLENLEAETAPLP
Chain of D(1A) dopamine receptor (P18901 whole entry): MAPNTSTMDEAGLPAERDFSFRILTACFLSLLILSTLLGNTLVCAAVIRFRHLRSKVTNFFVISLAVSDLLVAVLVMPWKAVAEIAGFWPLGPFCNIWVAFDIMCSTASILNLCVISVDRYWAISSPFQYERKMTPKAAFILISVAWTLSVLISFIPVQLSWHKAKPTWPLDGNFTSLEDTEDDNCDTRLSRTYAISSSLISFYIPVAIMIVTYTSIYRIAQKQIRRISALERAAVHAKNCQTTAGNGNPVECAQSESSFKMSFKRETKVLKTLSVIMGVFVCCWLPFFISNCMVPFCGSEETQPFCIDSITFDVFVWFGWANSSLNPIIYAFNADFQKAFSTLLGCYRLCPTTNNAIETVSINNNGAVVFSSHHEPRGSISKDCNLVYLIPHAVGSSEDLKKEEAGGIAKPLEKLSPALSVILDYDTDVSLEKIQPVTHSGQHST
Chain of Sodium-dependent dopamine transporter (P23977 whole entry): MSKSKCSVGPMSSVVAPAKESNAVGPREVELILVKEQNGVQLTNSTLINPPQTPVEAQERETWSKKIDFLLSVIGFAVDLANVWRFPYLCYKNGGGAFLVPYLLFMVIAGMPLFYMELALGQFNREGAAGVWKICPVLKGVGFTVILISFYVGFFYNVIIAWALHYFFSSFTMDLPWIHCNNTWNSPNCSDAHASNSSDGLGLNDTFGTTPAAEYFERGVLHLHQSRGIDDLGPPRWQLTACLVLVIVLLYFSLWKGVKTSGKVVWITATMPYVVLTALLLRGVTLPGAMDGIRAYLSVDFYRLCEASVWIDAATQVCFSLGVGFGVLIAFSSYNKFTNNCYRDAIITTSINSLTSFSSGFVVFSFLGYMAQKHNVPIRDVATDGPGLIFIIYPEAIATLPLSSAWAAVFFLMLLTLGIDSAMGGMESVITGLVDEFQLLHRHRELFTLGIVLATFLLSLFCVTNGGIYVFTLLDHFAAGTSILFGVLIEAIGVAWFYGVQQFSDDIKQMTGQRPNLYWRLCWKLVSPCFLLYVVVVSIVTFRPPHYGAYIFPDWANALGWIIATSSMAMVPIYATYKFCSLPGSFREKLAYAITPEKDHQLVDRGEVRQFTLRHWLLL
Chain of D(2) dopamine receptor (P61169 whole entry): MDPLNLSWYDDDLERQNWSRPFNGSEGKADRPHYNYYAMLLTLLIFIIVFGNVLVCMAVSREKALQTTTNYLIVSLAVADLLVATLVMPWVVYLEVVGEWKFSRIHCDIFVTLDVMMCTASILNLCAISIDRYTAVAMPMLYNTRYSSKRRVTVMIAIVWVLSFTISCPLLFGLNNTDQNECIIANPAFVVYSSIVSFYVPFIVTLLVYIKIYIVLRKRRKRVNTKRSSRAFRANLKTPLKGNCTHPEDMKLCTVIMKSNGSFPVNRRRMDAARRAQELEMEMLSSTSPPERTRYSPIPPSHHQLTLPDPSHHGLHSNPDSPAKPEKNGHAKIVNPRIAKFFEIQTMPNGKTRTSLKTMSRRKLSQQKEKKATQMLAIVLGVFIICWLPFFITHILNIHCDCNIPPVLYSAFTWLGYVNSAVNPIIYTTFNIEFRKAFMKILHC
Chain of Sodium-dependent serotonin transporter (P31652 whole entry): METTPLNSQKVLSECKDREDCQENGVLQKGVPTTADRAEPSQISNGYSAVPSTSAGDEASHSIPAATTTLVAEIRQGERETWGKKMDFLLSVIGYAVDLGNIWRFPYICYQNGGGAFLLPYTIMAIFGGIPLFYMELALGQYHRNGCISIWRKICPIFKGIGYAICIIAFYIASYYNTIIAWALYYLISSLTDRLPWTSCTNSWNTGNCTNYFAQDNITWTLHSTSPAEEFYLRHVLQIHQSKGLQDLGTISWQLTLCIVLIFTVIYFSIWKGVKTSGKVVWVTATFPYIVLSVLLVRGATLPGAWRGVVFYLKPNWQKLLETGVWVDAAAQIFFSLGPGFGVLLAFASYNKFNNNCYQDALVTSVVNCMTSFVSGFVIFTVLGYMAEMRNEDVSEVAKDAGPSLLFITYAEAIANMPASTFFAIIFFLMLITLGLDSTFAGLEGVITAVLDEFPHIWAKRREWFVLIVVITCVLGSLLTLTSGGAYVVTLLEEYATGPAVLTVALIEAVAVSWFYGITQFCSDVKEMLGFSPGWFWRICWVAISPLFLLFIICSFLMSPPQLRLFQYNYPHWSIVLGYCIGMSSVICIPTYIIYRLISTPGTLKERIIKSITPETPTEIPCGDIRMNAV
Chain of D(3) dopamine receptor (P19020 whole entry): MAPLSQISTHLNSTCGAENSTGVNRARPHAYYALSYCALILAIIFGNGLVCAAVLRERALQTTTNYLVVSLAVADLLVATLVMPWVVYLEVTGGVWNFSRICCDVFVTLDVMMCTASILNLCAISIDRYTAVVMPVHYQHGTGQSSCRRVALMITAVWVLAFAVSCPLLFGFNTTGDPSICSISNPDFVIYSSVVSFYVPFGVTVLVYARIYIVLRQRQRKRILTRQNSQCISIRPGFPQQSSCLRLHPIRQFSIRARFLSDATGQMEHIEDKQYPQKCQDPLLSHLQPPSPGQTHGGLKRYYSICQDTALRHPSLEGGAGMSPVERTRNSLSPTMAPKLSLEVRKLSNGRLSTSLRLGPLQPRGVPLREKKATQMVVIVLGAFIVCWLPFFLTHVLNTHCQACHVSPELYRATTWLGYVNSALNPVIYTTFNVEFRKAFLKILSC

SMILES	pIC50 (D(2) dopamine receptor)	pIC50 [1]	pIC50 (D(1A) dopamine receptor)	pIC50 (D(3) dopamine receptor)	pIC50 [2]	pIC50 (Glutamate NMDA receptor)	pIC50 (Mu-type opioid receptor)	pIC50 [3]
CC[C@H]1C[C@@H]2C[C@H]3c4[nH]c5ccc(OC)cc5c4CCN(C2)[C@@H]13 [IBOGAINE]	< 5.00	5.39	< 5.00	< 5.00	6.23	5.28	–	–
CCN1CCc2c(sc3ccccc23)C(c2ccccc2)C1 (stereo not drawn)	5.30	6.85	5.52	6.22	6.52	4.38	5.66	5.89
CN1CCc2c([nH]c3ccccc23)C(c2ccccc2)C1 (stereo not drawn)	4.57	6.74	4.70	5.38	6.72	–	5.51	4.67
CC[C@@H]1CC2C[C@@H]3c4[nH]c5ccc(O)cc5c4CCN(C2)C13	< 5.00	–	< 5.00	< 5.00	7.40	4.50	6.80	5.37
CCN1CCc2c(sc3ccccc23)C(c2cccc([N+](=O)[O-])c2)C1 (stereo not drawn)	5.51	6.60	5.30	6.22	5.96	4.49	5.51	4.79
CCN1CCc2c(sc3ccccc23)C(c2cccc(Br)c2)C1 (stereo not drawn)	5.46	6.68	5.30	5.70	5.37	4.33	5.30	4.90
CCN1CCc2c(sc3ccccc23)C(c2ccc(Cl)c(Cl)c2)C1 (stereo not drawn)	5.30	6.60	4.15	5.70	5.92	4.09	4.26	4.80
COc1cc2c(cc1OC)C(c1ccccc1)CN(C)CC2 (stereo not drawn)	–	–	6.31	–	–	–	–	–
